# ChEMBL document CHEMBL2321684, “Novel hybrids of optically active ring-opened 3-n-butylphthalide derivative and isosorbide as potential anti-ischemic stroke agents” (J Med Chem, 2013)
# Structures can show the parent of a compound that is named as a salt. Calls of active or inactive are those of the source. The calls are words filed in the database; no cut-off is given here.
# Legend:
# [1] = Antiplatelet aggregation activity in rabbit platelets assessed as inhibition of ADP-induced platelet aggregation incubated for 5 mins prior to ADP-challenge measured within 5 mins by Born's turbidimetric analysis; type: functional, cell-based; details: Oryctolagus cuniculus
# [2] = Antiplatelet aggregation activity in rabbit platelets assessed as inhibition of arachidonic acid-induced platelet aggregation incubated for 5 mins prior to arachidonic acid-challenge measured within 5 mins by Born's turbidimetric analysis; type: functional, cell-based; details: Oryctolagus cuniculus
# Method in brief: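 Rabbit citrated PRP was adjusted to 400−450 × 10⁹ platelets/L and preincubated for 5 min at 37 °C with vehicle DMSO or compound at 0.1−1.6 mM (at least five concentrations). Aggregation was induced with arachidonic acid (0.33 mM, per the methods text). Maximum aggregation rate was recorded over 5 min by Born's turbidimetry, and IC₅₀ was derived from inhibition versus vehicle (mean ± SD).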
# [3] = Antiplatelet aggregation activity in rabbit platelets assessed as inhibition of ADP-induced platelet aggregation at 1 mM incubated for 5 mins prior to ADP-challenge measured within 5 mins by Born's turbidimetric analysis relative to control; type: functional; details: Oryctolagus cuniculus
# Method in brief: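 Rabbit carotid blood was citrated (3.8%, 9:1). PRP was adjusted with PPP to 400−450 × 10⁹ platelets/L. PRP was preincubated with compound or DMSO for 5 min at 37 °C, then aggregation was induced with ADP at 10 μM. Maximum aggregation rate was recorded over 5 min using Born's turbidimetry. Inhibition % was calculated versus vehicle; n = 6, mean ± SD.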
# Mus musculus = assay: Antithrombotic activity in Swiss ICR mouse assessed as inhibition of collagen/adrenaline-induced acute systemic vascular thromboembolism at 160 mg/kg, po administered for 7 days prior to collagen/adrenaline-challenge measured up to 15 mins relative to control; type: functional, organism-based; parameters: dose 160 mg/kg
# Method in brief: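 Male Swiss ICR mice (30−35 g), n = 15 per group, dosed by gavage daily for 7 days in DMSO vehicle. Two hours after the last dose, mice received collagen (0.21 mg/kg) plus adrenaline (44.5 μg/kg) iv. Survival was monitored for 15 min and reported as % surviving.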
IC50 [1] [µM],IC50 [2] [µM],SMILES,inhibition at 1000 µM [3] [%],Activity (Mus musculus)
710,570,CCCC[C@@H](OC(C)=O)c1ccccc1C(=O)O[C@H]1CO[C@H]2[C@@H]1OC[C@H]2OC(=O)c1ccccc1[C@@H](CCCC)OC(C)=O,,
,,CCCC[C@H](OC(=O)CN1CCN(C)CC1)c1ccccc1C(=O)O[C@@H]1CO[C@H]2[C@@H]1OC[C@@H]2O[N+](=O)[O-],6.94,
800,640,CCCC[C@H](OC(=O)CN1CCCC1)c1ccccc1C(=O)O[C@H]1CO[C@H]2[C@@H]1OC[C@H]2OC(=O)c1ccccc1[C@H](CCCC)OC(=O)CN1CCCC1,,
450,320,CCCC[C@H](OC(=O)CN1CCOCC1)c1ccccc1C(=O)O[C@H]1CO[C@H]2[C@@H]1OC[C@H]2OC(=O)c1ccccc1[C@H](CCCC)OC(=O)CN1CCOCC1,,
1000,910,CCCC[C@@H](OC(=O)CN1CCCC1)c1ccccc1C(=O)O[C@H]1CO[C@H]2[C@@H]1OC[C@H]2OC(=O)c1ccccc1[C@@H](CCCC)OC(=O)CN1CCCC1,,
,,CCCC[C@H](OC(=O)CN1CCN(C)CC1)c1ccccc1C(=O)O[C@H]1CO[C@H]2[C@@H]1OC[C@H]2O,6.94,
330,210,CCCC[C@H](OC(C)=O)c1ccccc1C(=O)O[C@H]1CO[C@H]2[C@@H]1OC[C@H]2OC(=O)c1ccccc1[C@H](CCCC)OC(C)=O,,
490,360,CCCC[C@H](OC(=O)CN1CCN(CCO)CC1)c1ccccc1C(=O)O[C@H]1CO[C@H]2[C@@H]1OC[C@H]2OC(=O)c1ccccc1[C@H](CCCC)OC(=O)CN1CCN(CCO)CC1,,
,,CCCC[C@H](OC(=O)CN1CCN(C)CC1)c1ccccc1C(=O)O,6.94,
360,270,CCCC[C@@H](OC(=O)CN1CCN(C)CC1)c1ccccc1C(=O)O[C@H]1CO[C@H]2[C@@H]1OC[C@H]2OC(=O)c1ccccc1[C@@H](CCCC)OC(=O)CN1CCN(C)CC1,,
,,CCCC[C@H](OC(=O)CN1CCN(C)CC1)c1ccccc1C(=O)O[C@@H]1CO[C@H]2[C@@H]1OC[C@@H]2O,6.94,
,,CCCC[C@H](OC(=O)CN1CCN(C)CC1)c1ccccc1C(=O)O[C@H]1CO[C@H]2[C@@H]1OC[C@H]2O[N+](=O)[O-],6.94,
,140,CC(=O)Oc1ccccc1C(=O)O [ASPIRIN],,Active
940,800,CCCC[C@@H](OC(=O)CN1CCOCC1)c1ccccc1C(=O)O[C@H]1CO[C@H]2[C@@H]1OC[C@H]2OC(=O)c1ccccc1[C@@H](CCCC)OC(=O)CN1CCOCC1,,
750,630,CCCC[C@@H](OC(=O)CN1CCN(CCO)CC1)c1ccccc1C(=O)O[C@H]1CO[C@H]2[C@@H]1OC[C@H]2OC(=O)c1ccccc1[C@@H](CCCC)OC(=O)CN1CCN(CCO)CC1,,
1350,1680,O[C@@H]1CO[C@H]2[C@@H]1OC[C@@H]2O [ISOSORBIDE],6.94,

SMILES,IC50 [1] [µM],IC50 [2] [µM],inhibition at 1000 µM [3] [%],Activity (Mus musculus)
Clc1ccccc1CN1CCc2sccc2C1 [TICLOPIDINE HYDROCHLORIDE],360,,,
